RAM network inh = yeast RAM network inhibition; S. cerevisiae dse1pr::URA3 reporter, 5-FOA growth OD615, 2 d; analog-sensitive cbk1-as2 kinase mutant strain; inhibition, % at 50 µM; 1.8% of 190,000 active;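 active means inhibition above a set limit, 3 SD over mean compound inhibition, cut at about 8.4% in these data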;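 further: inhibition rescues growth on 5-FOA so higher OD means more RAM inhibition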
Ins promoter up = MIN6 insulin promoter up-regulation. 0.3% of 190,000 active. MIN6 insulin promoter-GFP reporter, high-content imaging; hits give high values. z-score at 5 µM;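 active means z-score above 3 at 5 µM with at least 500 cells counted in the well; inconclusive means wells under 500 cells, flagged as cytotoxic or low count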
Yeast growth inh = yeast BB579 growth reduction in restrictive medium | S. cerevisiae BB579 growth, OD615, 48 h | inhibition, % at 10 µM | 0.51% of 140,000 active | AID 804;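 active means inhibition above a set limit, 3 SD over the mean compound inhibition, cut at about 44% in these data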
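Assay system – yeast BB579 (DeaD) · Dosing – single compound dose of 10 µM, 0.25% DMSO final · Detection – OD615 turbidity measurement · Buffer or medium – CSMM-D restrictive synthetic medium containing dextrose (glucose) · Benchmarks – positive control amphotericin B 10 µg/mL · Incubation – 48 h exposure, 30 °C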
INS promoter inh = TRM-6 insulin promoter activity inhibition. TRM-6 cells, insulin promoter-eGFP reporter, imaging; reporter expression induced with tamoxifen. inhibition, % at 2 µM. 0.9% of 130,000 active. AID 1273;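 active means inhibition above the mean plus 3 SD, with well images judged a real hit on visual review, cut at about 60% in these data, passing the limit was not always enough; inconclusive means inhibition over the cutoff but images rejected on review; inactive means inhibition not above the cutoff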
Yeast life ext = extends the lifespan of yeast; S. cerevisiae growth with nicotinamide, OD615; deaD strain in restrictive glucose medium; inhibition of the nicotinamide effect, % at 10 µM; 0.68% of 130,000 active; AID 775;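 active means inhibition above a set limit, placed 3 SD over the median of all compounds, cut at about 26% in these data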
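System: Modified budding yeast, DeaD strain | Buffer or medium: Restrictive glucose medium | Also added: 1.5 mM nicotinamide | Doses: 10 µM single point, 0.25% DMSO | Schedule: 48 h compound exposure at 30 °C, humidified | Detection: Absorbance at 615 nm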
Numbers stand for hits; i = inactive; ? = inconclusive; nt = no result given. Sampled rows, rich in hits. Any-hit rate of the full collection: about 3%.

SMILES | RAM network inh | Ins promoter up | Yeast growth inh | INS promoter inh | Yeast life ext
COC(=O)c1cccc(NC(=O)c2ccccc2)c1 | nt | i | nt | nt | nt
O=C(CSc1ccccc1)Nc1ccc(-c2nc3ccccc3[nH]2)cc1 | i | i | i | nt | i
Cc1ccc2nc(-c3ccccc3O)c(Nc3ccc4c(c3)OCCO4)n2c1 | i | i | i | 67 | i
O=C(c1ccc(Cn2c(=S)[nH]c3ccc(N4CCOCC4)cc3c2=O)cc1)N1CCN(c2ccc(F)cc2)CC1 | i | nt | nt | nt | nt
COc1ccccc1N(CCN1C(=O)c2cccc3cccc(c23)C1=O)C(=O)c1ccncc1 | i | i | nt | nt | nt
Cc1cccc(C(=O)N2CCC(=O)N(C(COCc3cccc(Cl)c3)Cc3ccccc3)CC2)c1 (stereo not given) | i | i | i | i | i
Cc1ccc(S(=O)(=O)Nc2ccccc2/C=N/c2nc3ccccc3n2C)cc1 | i | i | i | i | 31.0
CCc1cc2c(CN3CCN(CCO)CC3)cc(=O)oc2cc1O | i | 3.59 | i | i | i
CCc1c(C)[nH]c2ccc(C)cc2c1=O | i | i | i | 77.4 | i
COC(=O)C1=C(C)NC(C)=C(C(=O)OC)C1c1ccc2ccccc2n1 | i | i | i | nt | i
O=S(=O)(NC1CC2CCC1C2)c1ccc(Br)s1 (stereo not given) | i | i | 98.0 | i | i
O=Cc1sc(Nc2ccccc2)nc1Cl | i | 3.7 | nt | i | nt
Cc1ccc(/C(N)=N/OC(=O)c2ccc(Cl)cc2Cl)cc1 | i | i | 98.7 | i | i
O=C(/C=N\O)NCCCNCc1ccccc1 | i | i | i | nt | 50.4
CCc1nc(Nc2ccc3c(c2)OCCO3)c2oc3ccccc3c2n1 | i | i | i | 86 | i
O=c1c2ccccc2nc2c3ccccc3c3nncn3n12 | i | i | 82 | nt | i
Cc1cc(C(=O)CSc2nnc(-c3cccs3)n2Cc2ccccc2)c(C)n1C | i | i | i | i | i
CN(CCc1cn[nH]c1)Cc1nc(Cc2ccccc2)no1 | i | i | nt | nt | nt
CCCCCCCCC(=O)NNC(=O)c1c(O)c2ccccc2n(CCC)c1=O | 8.8 | i | nt | i | nt
CCOC(=O)C1=C(CSc2nc(-c3ccccc3)ccc2C#N)OC(N)=C(C#N)C1c1cccnc1 (stereo not given) | i | i | i | i | i
C=CCNC(=O)C(C#N)c1nc2ccccc2nc1N1CCCCCC1 (stereo not given) | 9.0 | i | i | i | i
O=C(NCc1ccccc1C(F)(F)F)C1CC(c2ccc(C(F)(F)F)cc2)=NO1 (stereo not given) | nt | i | nt | nt | nt
CCC(CC)C(=O)Nc1c(C)n(C)n(-c2ccccc2)c1=O | i | i | i | i | 57
CCOc1ccccc1N=C1SC(CC(=O)Nc2ccc(OC)cc2OC)C(=O)N1CCC1=CCCCC1 (stereo not given) | i | nt | i | nt | i
CC(C)(C)NC(=O)C(=O)NCc1ccccn1 | i | i | nt | nt | nt
SMILES | RAM network inh | Ins promoter up | Yeast growth inh | INS promoter inh | Yeast life ext
O=C(CSc1cn(Cc2cccc(F)c2)c2ccccc12)NCc1ccc(F)cc1 | 9.9 | i | i | i | i
O=C(C1CCOCC1)N1CCC(CO)(CCc2ccccc2)CC1 | i | i | nt | nt | nt
COc1cccc(/C=C/C(=C2/C(=O)N(c3ccccc3)N=C2C)c2ccc(Br)cc2)c1OC | 8.7 | i | i | nt | i
COc1cccc(OCC(=O)N(Cc2nc(-c3ccc(Cl)cc3)no2)C(C)C)c1 | 10 | i | i | nt | i
CCn1c(SCC(=O)N(C)C2CCS(=O)(=O)C2)nnc1-c1ccccc1 (stereo not given) | i | i | nt | nt | nt
CCc1cc2c(=O)c(-c3nc4ccccc4[nH]3)coc2cc1OC(=O)N1CCOCC1 | 10.8 | i | i | nt | i
CC(NC(=O)C12CC3(C)CC(C)(CC(C)(C3)C1)C2)C(=O)O (stereo not given) | i | i | nt | 70.6 | nt
Cc1nc2c(c(C)c1C#N)C(=O)c1ccccc1-2 | i | i | 64 | i | i
CC(C)CC(NC(N)=O)C(=O)NCc1ccccc1Cl (stereo not given) | i | i | nt | nt | nt
O=C1/C(=C\c2ccc3c(c2)OCO3)CCC/C1=C/c1ccc2c(c1)OCO2 | i | i | i | nt | i
CCOC(=O)c1c(NC(C)=O)sc2c(O)c(CN3CCN(CC)CC3)ccc12 | i | i | i | 86 | i
COc1ccc(-n2nc(C(=O)Nc3ccc4c(c3)OCO4)c3c4ccccc4n(C)c3c2=O)cc1 | nt | i | nt | i | nt
CCc1ccc(C(=O)NC(CCSC)C(=O)OC)cc1 (stereo not given) | i | i | nt | nt | nt
CC(C)OC(=O)c1c(NC(=O)CCn2nnc3ccccc32)sc2c1CCCC2 | 9.5 | i | i | nt | i
CCCS(=O)(=O)N1CCC(C(=O)N2CCOCC2)CC1 | i | 4.02 | i | nt | i
CN(C)c1ccc(/C=C/C=N/Nc2nc(N3CCOCC3)nc(N3CCOCC3)n2)cc1 | i | i | nt | i | nt
Cc1cc(NC(=O)c2cccs2)ncc1NC(=O)c1cccc(F)c1 | i | i | nt | nt | nt
CSc1nc(-c2ccccc2F)c(C#N)c(=O)n1C | 8.6 | i | nt | i | nt
O=C(COC(=O)/C=C/c1cccc(Br)c1)NCCC1=CCCCC1 | 9.8 | i | i | i | i
O=C(NC1CCCCCC1)c1cccs1 | i | nt | i | i | i
Cc1ccc(CN(Cc2ccco2)S(=O)(=O)c2ccc(S(=O)(=O)NCC3CCCO3)cc2)cc1 (stereo not given) | 9.3 | i | i | i | i
O=C1NC(c2ccccc2)Nc2c1sc(=S)n2-c1ccccc1 (stereo not given) | i | i | nt | i | nt
COc1cc(NC(=O)c2cccs2)c(C(=O)OCC(=O)NCc2ccccc2)cc1OC | i | i | i | i | i
CSC1=NSC2=NC(=O)/C(=C/c3coc4ccccc4c3=O)C(=N)N12 | i | i | 68.2 | i | i
CNC(=O)C1CC(=O)N(CCCc2ccccc2)C(=Nc2ccccc2)S1 (stereo not given) | 9.0 | i | i | i | i
SMILES | RAM network inh | Ins promoter up | Yeast growth inh | INS promoter inh | Yeast life ext
O=C(/C=C/c1ccc(F)cc1)Nc1ccc2[nH]c(=O)[nH]c2c1 | nt | i | nt | nt | nt
COCCn1c(SCc2ccc(C(=O)OC)o2)nc2cc(Cl)ccc2c1=O | 9.4 | i | i | nt | i
COc1cc(/C=N/NC(N)=O)ccc1OC(=O)c1cccs1 | i | i | nt | i | nt
Clc1ccc(OCc2nnc(SCc3nnc(-c4ccccc4)o3)o2)c(Cl)c1 | 9.6 | i | i | i | i
O=C(NCCCNCc1ccccc1)c1ccncc1 | i | i | i | i | i
Cn1c(=O)c2c(nc(Br)n2Cc2ccc3ccccc3c2)n(C)c1=O | i | i | i | nt | 38
CCN(CC)C(=S)Nc1ccc2nc3n(c(=O)c2c1)CCCCC3 | i | i | nt | i | nt
CCCSC1=N/C(=C\c2ccc3c(c2)OCO3)C(=O)S1 | 10 | i | i | i | i
COc1ccc(CN2C(=O)c3cccc4cccc(c34)C2=O)cc1 | nt | i | nt | nt | nt
COc1cccc(NC(=O)Nc2ccc(C(C)(C)C)cc2)c1 | 9.9 | nt | nt | nt | nt
Cc1ccc(OCc2nc3c4c(ncn3n2)-c2ccccc2CC42CCCC2)cc1 | 10 | i | i | i | i
COc1ccc(OC)c2[nH]c(=O)c(CCNC(=O)c3ccc(Br)o3)cc12 | i | i | i | 86 | i
O=[N+]([O-])c1ccc(C2OCCO2)cc1CS(=O)(=O)c1ccccc1 | i | i | nt | i | nt
